From ChEMBL document CHEMBL3576830, “Exploiting the Polypharmacology of ß-Carbolines to Disrupt O. volvulus Molting” (ACS Med Chem Lett, 2015) come the findings set out here.

Activity calls are given as the source filed them. The calls are words filed in the database; no cut-off is given here.

Data set [1] relates to Caenorhabditis elegans. In words: Drug level in late stage L4 Caenorhabditis elegans treated with 2-(Cyclopropylmethyl)-7-methoxy-1-methyl-9H-pyrido[3,4-b]indol-2-ium bromide at 10 uM after 6 hrs by LC-MS analysis. Format: ADME, organism-based. The conditions noted are these: in vivo. A digest of the protocol: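 Late-stage L4 C. elegans were exposed to 10 μM compound (equivalent to 2 nmol/mg worm) for 6 h. Worm homogenates were quantified by LC–MS and expressed as nmol/mg worm, mean ± SD, n = 3.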

In data set [2] the target is T1, Chitinase (Onchocerca volvulus, UniProt Q25615).
T1 sequence (Q25615 whole entry): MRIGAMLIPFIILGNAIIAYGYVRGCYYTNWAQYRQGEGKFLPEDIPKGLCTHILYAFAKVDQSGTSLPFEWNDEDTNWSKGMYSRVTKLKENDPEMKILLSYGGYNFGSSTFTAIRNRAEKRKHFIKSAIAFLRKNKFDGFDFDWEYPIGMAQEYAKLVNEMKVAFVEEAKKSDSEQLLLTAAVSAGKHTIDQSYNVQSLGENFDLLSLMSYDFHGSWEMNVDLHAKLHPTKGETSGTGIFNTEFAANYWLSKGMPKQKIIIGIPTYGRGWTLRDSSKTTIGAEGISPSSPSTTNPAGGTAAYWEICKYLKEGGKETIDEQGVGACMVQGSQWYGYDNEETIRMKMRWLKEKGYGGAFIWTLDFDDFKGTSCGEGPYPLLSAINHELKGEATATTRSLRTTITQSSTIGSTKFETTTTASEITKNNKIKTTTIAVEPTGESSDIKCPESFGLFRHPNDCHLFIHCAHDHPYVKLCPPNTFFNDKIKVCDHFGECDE
Kind of data set: Inhibition of L3 larval stage of Onchocerca volvulus chitinase using 4-methylumbelliferyl-N-N'-N''-beta-chitotrioside as substrate assessed as release of 4-methylumbelliferone measured for 10 mins by fluorescence assay.

Data set [3] relates to Onchocerca volvulus. In words: Antionchocerciasis activity against L3 larval stage of Onchocerca volvulus assessed as inhibition of parasite molting at 10 uM treated for 24 hrs prior to complete medium and PBMC addition measured after 6 days by inverted microscopic analysis. The data set is classed as functional. A digest of the protocol: (§1)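 O. volvulus L3 larvae in wells, 2−3 wells per condition with on average 5−10 larvae each, exposed to inhibitor. Molting counted and expressed as percent molting.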

Another data set deals with Entamoeba histolytica. In words: Inhibition of Entamoeba histolytica chitinase using 4-methylumbelliferyl-N-N'-N''-beta-chitotrioside as substrate assessed as release of 4-methylumbelliferone at 10 uM measured for 10 mins by fluorescence assay.
The target of data set [4] is T1, Chitinase. In words: Competitive inhibition of L3 larval stage of Onchocerca volvulus chitinase using 4-methylumbelliferyl-N-N'-N''-beta-chitotrioside as substrate assessed as release of 4-methylumbelliferone measured for 10 mins by Dixon plot analysis.
In data set [5] the target is T2, Endochitinase (Brugia malayi) (UniProt P29030).
T2 sequence (whole entry): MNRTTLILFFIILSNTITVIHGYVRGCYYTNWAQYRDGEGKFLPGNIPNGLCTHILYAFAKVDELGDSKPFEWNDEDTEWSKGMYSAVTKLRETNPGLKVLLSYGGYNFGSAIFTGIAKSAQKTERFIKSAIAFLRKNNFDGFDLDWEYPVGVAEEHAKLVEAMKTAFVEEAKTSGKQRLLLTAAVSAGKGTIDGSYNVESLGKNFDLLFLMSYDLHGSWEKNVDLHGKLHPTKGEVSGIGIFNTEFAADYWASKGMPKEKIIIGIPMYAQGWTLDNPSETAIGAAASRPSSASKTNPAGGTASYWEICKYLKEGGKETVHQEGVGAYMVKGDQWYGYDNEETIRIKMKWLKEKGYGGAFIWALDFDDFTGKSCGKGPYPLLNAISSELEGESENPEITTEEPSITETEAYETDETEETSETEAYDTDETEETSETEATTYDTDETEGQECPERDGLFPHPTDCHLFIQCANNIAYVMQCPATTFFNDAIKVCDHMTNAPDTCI
In words: Inhibition of Brugia malayi chitinase using 4-methylumbelliferyl-N-N'-N''-beta-chitotrioside as substrate assessed as release of 4-methylumbelliferone at 10 uM measured for 10 mins by fluorescence assay.

Data set [6] deals with HEK-293T. In words: Mitochondrial uncoupling activity in HEK293T/17 cells at 50 uM after 30 mins by TMRE staining-based fluorescence assay. The conditions noted are these: Homo sapiens. Format: functional, cell-based. The method in brief: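 HEK 293T/17 cells incubated with 50 μM compound, then stained with TMRE to detect mitochondrial membrane depolarization, read in a microplate fluorescence assay. Reported as mean fluorescence intensity ± SD (n = 3). Unstained cells served as negative control and 0.5% DMSO as positive control. CCCP served as reference protonophore.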

Data set [7] deals with T3, Chitinase (Onchocerca volvulus) (UniProt Q25615).
T3 sequence (whole entry): T1 sequence (Q25615 whole entry)
In words: Inhibition of L3 larval stage of Onchocerca volvulus chitinase using 4-methylumbelliferyl-N-N'-N''-beta-chitotrioside as substrate assessed as release of 4-methylumbelliferone at 5 uM measured for 10 mins by fluorescence assay. The method in brief:
(§2)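 OvCHT1 activity read by fluorescence, inhibitors tested at 10 and 5 μM.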

The target in data set [8] is T3, Chitinase (Onchocerca volvulus). Kind of data set: Inhibition of L3 larval stage of Onchocerca volvulus chitinase using 4-methylumbelliferyl-N-N'-N''-beta-chitotrioside as substrate assessed as release of 4-methylumbelliferone at 10 uM measured for 10 mins by fluorescence assay. The data set is classed as tissue-based. A digest of the protocol: as §2
The subject of data set [9] is Onchocerca volvulus. Kind of data set: Antionchocerciasis activity against L3 larval stage of Onchocerca volvulus assessed as prevention of L3 cuticle shedding at 100 uM treated for 24 hrs prior to complete medium and PBMC addition measured after 6 days by inverted microscopic analysis. The data set is classed as functional, organism-based. A digest of the protocol: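 O. volvulus L3 larvae in 2–3 wells, on average 5–10 larvae per well; read-out is percent molting across the wells.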

Data set [10] concerns Onchocerca volvulus. In words: Antionchocerciasis activity against L3 larval stage of Onchocerca volvulus assessed as inhibition of parasite molting at 1 uM treated for 24 hrs prior to complete medium and PBMC addition measured after 6 days by inverted microscopic analysis. The data set is classed as functional. The method in brief: as §1
Data set [11] relates to HEK-293T. In words: Cytotoxicity against HEK293T/17 cells at 5 uM after 0.5 to 24 hrs by MTS assay. The data set is classed as cell-based. The conditions noted are these: human.
Data set [12] concerns Caenorhabditis elegans. In words: Drug uptake in late stage L4 Caenorhabditis elegans at 10 uM after 6 hrs by LC-MS analysis. The conditions noted are these: in vivo. The data set is classed as ADME, organism-based. The method in brief: (§3)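 Late-stage L4 C. elegans incubated 6 h with 10 μM inhibitor (equivalent to 2 nmol/mg worm). Worm homogenates quantified by LC−MS and also searched for metabolites (7-O-dealkylation, aromatic ring and N²-oxidation products). Uptake expressed as nmol/mg worm, mean ± SD, n = 3.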

Data set [13] deals with Caenorhabditis elegans. Kind of data set: Drug metabolism in late stage L4 Caenorhabditis elegans assessed as formation of 7-O-dealkylated, aromatic ring, and N2-oxidized metabolite at 10 uM after 6 hrs by LC-MS analysis. Format: ADME, organism-based. The conditions noted are these: in vivo. A digest of the protocol: as §3
Data set [14] relates to Caenorhabditis elegans. Kind of data set: Drug metabolism in late stage L4 Caenorhabditis elegans assessed as formation of 7-methoxy-1-methyl-9H-pyrido[3,4-b]indole at 10 uM after 6 hrs by LC-MS analysis. Format: ADME, organism-based. The conditions noted are these: in vivo. A digest of the protocol: as §3

Turning to `COc1ccc2c(c1)[nH]c1c(C)nccc12` [HARMINE], in the data set on Caenorhabditis elegans [1], the Drug uptake is 0.052 nmol/mg. Besides, on Chitinase [2], the half-maximal inhibitory concentration (IC50) is 7.06 µM. Besides, the inhibition at 10 µM in the data set on Onchocerca volvulus [3] was 57%. The inhibition entry (in the data set with Entamoeba histolytica; in data set [5]) was “inactive” each time. Moreover, the inhibition constant (Ki) on Chitinase [4] came to 3780 nM. For the same compound, in the data set on HEK-293T [6], the outcome was Active.

As to `Cc1c2[nH]c3ccccc3c2cc[n+]1Cc1ccc(Cl)cc1`, the inhibition entry in [7] was “inactive”.

As for `Cc1nccc2c3ccccc3n(Cc3ccccc3)c12`, the inhibition result in [8] was “inactive”.

For the compound `Cc1[nH]ccc2c1[nH]c1cc(=O)ccc12` [HARMOL], the IC50 at Chitinase [2] came out at 7.08 µM. Also, in the data set with Onchocerca volvulus [3], the inhibition at 10 µM is 61%. The inhibition entry (with Entamoeba histolytica; in data set [5]) was “inactive” each time. Besides, the outcome in the data set with HEK-293T [6] was Active.

In the case of `Cc1ccc(NS(=O)(=O)c2ccc3[nH]c4cnccc4c3c2)cc1`, the inhibition result in data set [8] is “inactive”.

As for `O=S(=O)(Nc1ccc(Cl)cc1)c1ccc2[nH]c3cnccc3c2c1`, the inhibition entry in data set [8] is “inactive”.

`Cc1nccc2c3ccc(OCc4ccc(Cl)cc4)cc3n(Cc3ccc(Cl)cc3)c12`: the IC50 on Chitinase [2] was determined as 2.08 µM. Moreover, the inhibition entry (with Onchocerca volvulus [3]; in the data set with Entamoeba histolytica; in data set [5]) was “inactive” in each case. The outcome with Onchocerca volvulus [9] was Active. In addition, the result with HEK-293T [6] was inactive.

As to `Cc1c2[nH]c3ccccc3c2cc[n+]1CC1CC1`, the inhibition result in data set [7] was “inactive”.

For the compound `Cc1c2[nH]c3ccccc3c2cc[n+]1Cc1ccccc1`, in data set [8], the inhibition entry is “inactive”.

As to `COc1ccc2c3ccnc(C)c3n(CC3CC3)c2c1`, in data set [8], the inhibition entry is “inactive”.

Take `Cc1nccc2c1[nH]c1cc(OCC3CC3)ccc12`: the inhibition result in data set [8] was “inactive”.

In the case of `N#CC(C#N)=NNc1cccc(Cl)c1`, the outcome with HEK-293T [6] was Active.

With `Cc1nccc2c1[nH]c1cc(OCc3ccc(Cl)cc3)ccc12`, in data set [8], the inhibition entry was “inactive”.

Turning to `CCNS(=O)(=O)c1ccc2[nH]c3cnccc3c2c1`, in data set [8], the inhibition result was “inactive”.

As to `Cc1nccc2c1[nH]c1ccccc12` [HARMAN], on Chitinase [2], the half-maximal inhibitory concentration (IC50) is 7.33 µM. Besides, the inhibition entry with Onchocerca volvulus [3] is “inactive”. In addition, in the data set on Onchocerca volvulus [9], the result was Active. Moreover, in the data set on HEK-293T [6], the outcome was inactive.

As to `Cc1nccc2c3ccccc3n(Cc3ccc(Cl)cc3)c12`, the inhibition result in data set [8] is “inactive”.

As for `Cc1c2[nH]c3cc(OCc4ccc(Cl)cc4)ccc3c2cc[n+]1Cc1ccc(Cl)cc1.[Br-]`, the inhibition at 1 µM in the data set on Onchocerca volvulus [10] worked out at 27%. For the same compound, the IC50 at Chitinase [2] stood at 1.43 µM. The inhibition result (with Onchocerca volvulus [3]; in the data set on Entamoeba histolytica; in data set [5]) was “Active” throughout. Besides, the Activity result in the data set on HEK-293T [11] was “Non-toxic”. For the same compound, the Ki at Chitinase [4] was 980 nM. For the same compound, the outcome in the data set with HEK-293T [6] was Active.

Turning to `O=S(=O)(NC1CCCC1)c1ccc2[nH]c3cnccc3c2c1`, the inhibition entry in data set [8] is “inactive”.

Consider `Cc1nccc2c3ccccc3n(C)c12`, for which the inhibition entry in data set [8] was “inactive”.

Regarding `Cc1nccc2c3ccccc3n(CC3CC3)c12`, in data set [7], the inhibition result was “inactive”.

Take `COc1ccc2c(c1)[nH]c1c(C)[n+](CC3CC3)ccc12.[Br-]`: the inhibition entry (with Onchocerca volvulus [10]; with Entamoeba histolytica; in data set [5]) was “inactive” throughout. Also, the IC50 on Chitinase [2] was 3.57 µM. Moreover, the inhibition entry in the data set on Onchocerca volvulus [3] was “Active”. This compound registered a Drug uptake in the data set with Caenorhabditis elegans [12] of 0.033 nmol/mg. In addition, the Activity entry in the data set on HEK-293T [11] was “Non-toxic”. The Drug metabolism entry is given as “metabolite_notdetected” in the data set on Caenorhabditis elegans [13] and “metabolite_detected” in the data set on Caenorhabditis elegans [14]. For the same compound, in the data set with HEK-293T [6], the outcome was Active.

With `COc1ccc2c3ccnc(C)c3n(Cc3ccc(Cl)cc3)c2c1`, the inhibition entry in [8] is “inactive”.

Regarding `Cc1c2[nH]c3ccccc3c2cc[n+]1Cc1ccc(C(F)(F)F)cc1`, the inhibition result in data set [8] is “inactive”.

Consider `COc1ccc2c(c1)[nH]c1c(C)[n+](Cc3ccc(Cl)cc3)ccc12.[Br-]`, for which the inhibition at 1 µM with Onchocerca volvulus [10] stood at 45%. The IC50 on Chitinase [2] was 3.49 µM. Also, the inhibition entry in the data set with Onchocerca volvulus [3] was “Active”. The Drug uptake in the data set with Caenorhabditis elegans [12] stood at 0.22 nmol/mg. Also, the Activity entry with HEK-293T [11] is on record as “Non-toxic”. Moreover, the result in the data set with HEK-293T [6] was Active.

With `c1ccc2c(c1)[nH]c1cnccc12` [NORHARMANE], the IC50 at Chitinase [2] stood at 8.46 µM. Moreover, the inhibition result in the data set with Onchocerca volvulus [3] is “inactive”. For the same compound, in the data set with Onchocerca volvulus [9], the result was Active. In addition, the result in the data set with HEK-293T [6] was inactive.

With `Cc1c2[nH]c3ccccc3c2cc[n+]1C`, the inhibition entry in data set [8] is “inactive”.

Regarding `O=S(=O)(Nc1ccccc1)c1ccc2[nH]c3cnccc3c2c1`, the inhibition entry in data set [8] was “inactive”.

A word on the IC50: it is the concentration needed to halve the response being measured. As usually defined, the inhibition is how much of the control response was suppressed. Usually Ki stands for a measure of affinity in units of concentration, obtained from inhibition or displacement.
